≈ marks a conversion by molar mass, not a printed value. Calls of active or inactive are those of the source. The rule behind the calls is not given here.
Key:
Mus musculus [1] = test: (§1) Immunomodulatory activity in mouse assessed as reduction in total B cells in splenocyte administered via oral gavage bid at 8 and 16 hrs dosing interval between first and second dose respectively for 11 days measured 16 hrs post last dose on day 12 by B220 staining based flow cytometry; type: functional, cell-based
[2] = Drug uptake in Lewis rat spleen at 30 mg/kg, po bid after 24 hrs by LC/MS/MS analysis; type: ADME, organism-based; settings: read-out: Drug uptake
[3] = Octanol-buffer partition coefficient, log P of the compound by LC/MS/MS based shake flask method; type: physicochemical
Rattus norvegicus [4] = test: Dose normalized drug uptake in Wistar rat at 10 mg/kg, po bid measured up to 7 hrs by LC/MS/MS analysis; type: ADME, organism-based, Wister; settings: in vivo
[5] = biological target: T1, Signal peptide peptidase-like 2A (Mus musculus) (UniProt Q9JJF9); settings: 2 uM
T1 sequence (whole entry): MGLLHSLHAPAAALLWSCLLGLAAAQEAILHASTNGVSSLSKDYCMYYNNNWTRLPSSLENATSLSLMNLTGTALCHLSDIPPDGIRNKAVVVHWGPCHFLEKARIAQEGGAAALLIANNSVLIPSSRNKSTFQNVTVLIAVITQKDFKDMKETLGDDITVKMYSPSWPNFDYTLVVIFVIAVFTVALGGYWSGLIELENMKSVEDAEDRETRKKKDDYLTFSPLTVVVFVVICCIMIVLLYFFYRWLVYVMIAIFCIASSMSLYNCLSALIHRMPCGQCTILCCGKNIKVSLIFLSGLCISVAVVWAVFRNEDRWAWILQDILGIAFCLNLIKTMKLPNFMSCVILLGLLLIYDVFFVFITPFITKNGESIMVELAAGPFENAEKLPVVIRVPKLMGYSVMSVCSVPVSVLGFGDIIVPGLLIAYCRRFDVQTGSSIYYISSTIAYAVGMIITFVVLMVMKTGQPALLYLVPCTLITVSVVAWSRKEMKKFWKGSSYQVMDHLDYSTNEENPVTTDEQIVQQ

Salmonella typhimurium = test: Genotoxicity in Salmonella typhimurium by Ames test; type: toxicity; settings: salmonella enterica subsp. enterica serovar typhimurium
Plasma = test: Cmin in mouse plasma at 10 mg/kg, po bid administered at 8 and 16 hrs dosing interval between first and second dose respectively for 11 days measured predose on day 12 by LC/MS/MS analysis; type: ADME, organism-based; settings: in vivo, read-out: Cmin
Method in brief: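 Mice gavaged bid in 0.5% MC:0.5% Tween or PEG:D5W 3:1; trough sample taken before the morning dose; 50 μL retro-orbital blood into LiHep tubes, kept on ice, plasma separated at 2823g for 5 min, stored at −20 °C until analysis.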

[6] = biological target: T1, Signal peptide peptidase-like 2A (Mus musculus); settings: 2 uM; remark: listed apart in the source
[7] = Drug uptake in Lewis rat spleen at 10 mg/kg, po bid after 24 hrs by LC/MS/MS analysis; type: ADME, organism-based; settings: read-out: Drug uptake
Mus musculus [8] = test: Dose normalized drug uptake in Balb/c mouse at 5 mg/kg, iv by LC/MS/MS analysis; type: ADME, organism-based; settings: in vivo
Mus musculus [9] = test: In vivo inhibition of SPPL2a in mouse assessed as accumulation of CD74/p8 in splenocyte lysate at 10 mg/kg administered via oral gavage as single dose measured 16 hrs post dose by Western blot method relative to control; type: functional
Method in brief: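 Mice gavaged in 0.5% MC:0.5% Tween or PEG:D5W 3:1. Spleens dissociated, red cells lysed with ACK, 1 × 10^6 cells lysed with protease inhibitors; 18 μg lysate on 10% gel, blotted, CD74 full length and p8 detected with rat anti-mouse CD74 In-1 and Alexa488 anti-rat IgG, LiCor scan; p8/full-length ratio expressed as percent of reference compound ratio.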

Mus musculus [10] = test: as §1, with “plasmacytoid dendritic” for “total B”, “splenocyte at 3 to 30 mg/kg” for “splenocyte”; type: functional, organism-based
Method in brief: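 Mice gavaged with compound in 0.5% MC:0.5% Tween or PEG:D5W 3:1. Spleens dissociated in GentleMACS, filtered at 40 μm, ACK red-cell lysis, counted; 1 × 10^6 splenocytes stained 30 min on ice in HBSS/2% FBS/5 mM EDTA with antimouse panels for B-cell subsets (B220, CD21, CD23, IgM, IgD) or dendritic cells (PDCA1, CD11c, MHCII, lineage markers); analyzed on Fortessa flow cytometer.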

Rattus norvegicus [11] = test: Dose normalized Cmax in Wistar rat at 10 mg/kg, po bid measured up to 1 hr by LC/MS/MS analysis; type: ADME, organism-based, Wister; settings: in vivo
Rattus norvegicus [12] = test: In vivo inhibition of SPPL2a in Lewis rat assessed as accumulation of CD74/p8 in blood at 1 mg/kg first dose administered via oral gavage followed by second dose after 8 hrs measured 16 hrs post second dose by Western blot method; type: functional, organism-based
Method in brief: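 Rat blood (200 μL) red cells lysed with RBC lysis buffer three times, pellet lysed in Tris pH 6.8/NaCl/EDTA/Triton X-100/deoxycholate with protease inhibitors; Western blot for CD74/p8 with affinity-purified antibody specific for rat CD74/p8 at 1:200.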

[13] = Equilibrium solubility of the compound at pH 6.8 after 24 hrs by saturation shake flask based UV-HPLC method; type: physicochemical; settings: buffer
[14] = Drug uptake in mouse spleen at 30 mg/kg, po administered as single dose after 4 hrs by LC/MS/MS analysis; type: ADME, organism-based; settings: read-out: Drug uptake
[15] = Drug uptake in mouse spleen at 10 mg/kg, po administered as single dose after 4 hrs by LC/MS/MS analysis; type: ADME, organism-based; settings: read-out: Drug uptake
[16] = Total plasma concentration in mouse at 30 mg/kg, po administered as single dose after 4 hrs by LC/MS/MS analysis; type: ADME, organism-based
Mus musculus [17] = test: In vivo inhibition of mouse gamma-secretase assessed as effect on Hes1 mRNA level in thymus up to 100 mg/kg, po administered as single dose by RT-PCR method; type: organism-based
Method in brief: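 Thymus and jejunum excised into RNALater, 4 °C overnight, washed, frozen at −80 °C; total RNA from 10 mg tissue by MagNA Pure LC; Hes1 measured by TaqMan real-time PCR; significance by two-tailed heteroscedastic Student's t-test.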

[18] = Stability in mouse liver microsomes at […] preincubated for 3 mins followed by NADPH addition measured after 1 hr in presence of GSH and [13C2-15N-glycine]-GSH by HPLC/MS method; type: ADME, microsome; settings: read-out: Stability
[19] = Stability in rat liver microsomes at […] preincubated for 3 mins followed by NADPH addition measured after 1 hr in presence of GSH and [13C2-15N-glycine]-GSH by HPLC/MS method; type: ADME, microsome; settings: read-out: Stability
[20] = biological target: T1, Signal peptide peptidase-like 2A (Mus musculus); test: Reversible inhibition of SPPL2a in mouse A20 cells assessed as increase in CD74/p8 accumulation at 2 uM preincubated for 16 hrs followed by compound wash out measured up to 2 hrs by Western blot method; type: cell-based

**Q.** For `Cc1ncc(F)cc1NC(=O)C[C@H](C(=O)N[C@@H]1C(=O)N2CC3(CC3)CN2C(=O)c2ccccc21)C1CC1`, which Activity (Mus musculus [1]) is on record?
**A.** The Activity was “Dose-dependent effect”.

**Q.** And the concentration at 24 h [2]?
**A.** The concentration at 24 h was 4450 nM.

**Q.** What about the logP [3] of the same compound?
**A.** Its logP is 2.3.

**Q.** What about the Druguptake/dose (Rattus norvegicus [4]) of the same compound?
**A.** Its Druguptake/dose is 421 nM.

**Q.** And the inhibition [5]?
**A.** Its inhibition is 50%.

**Q.** And the Activity (Salmonella typhimurium)?
**A.** The Activity was “Non-Toxic”.

**Q.** And the concentration (Plasma)?
**A.** Its concentration is 66 nM.

**Q.** And the inhibition [6]?
**A.** Its inhibition is “inactive”.

**Q.** What about the concentration at 24 h [7] of the same compound?
**A.** The concentration at 24 h was 2400 nM.

**Q.** And the Druguptake/dose (Mus musculus [8])?
**A.** The Druguptake/dose was 264 nM.

**Q.** And the inhibition in vivo at 10 mg/kg (Mus musculus [9])?
**A.** Its inhibition in vivo at 10 mg/kg is 50%.

**Q.** What about the Activity (Mus musculus [10]) of the same compound?
**A.** Its Activity is “inactive”.

**Q.** What about the Cmax/dose (Rattus norvegicus [11]) of the same compound?
**A.** Its Cmax/dose is 805 nM.

**Q.** And the inhibition (Rattus norvegicus [12])?
**A.** Its inhibition is “Active”.

**Q.** With `Cc1ccccc1NC(=O)C[C@@H](C)C(=O)N[C@@H]1C(=O)N2CCCN2Cc2ccccc21` as the compound, how does the solubility thermodynamic at 24 h [13] read?
**A.** The solubility thermodynamic at 24 h was 263 µM (≈ 111 µg/mL).

**Q.** And the concentration at 4 h [14]?
**A.** Its concentration at 4 h is 434 nM.

**Q.** And the concentration at 4 h [15]?
**A.** The concentration at 4 h was 127 nM.

**Q.** What about the concentration at 4 h [16] of the same compound?
**A.** Its concentration at 4 h is 500 nM.

**Q.** What about the Activity (Mus musculus [17]) of the same compound?
**A.** The Activity was “Non-Toxic”.

**Q.** And the remaining at 1 h [18]?
**A.** The remaining at 1 h was 92%.

**Q.** And the remaining at 1 h [19]?
**A.** The remaining at 1 h was 93.2%.

**Q.** What about the inhibition [20] of the same compound?
**A.** The inhibition was “Active”.

Source: ChEMBL document CHEMBL4043282, “Discovery of the First Potent, Selective, and Orally Bioavailable Signal Peptide Peptidase-Like 2a (SPPL2a) Inhibitor Displaying Pronounced Immunomodulatory Effects In Vivo” (J Med Chem, 2018)
